In brackets after ≈: the same amount, converted by molar mass. Activity calls are given as the source filed them. The calls are words filed in the database; no cut-off is given here.

The record followed here is ChEMBL document CHEMBL1143742, “An antifungal agent inhibits an aminoacyl-tRNA synthetase by trapping tRNA in the editing site” (Science, 2007).

Assay [1] has as its target T1, Leucine--tRNA ligase, cytoplasmic (Saccharomyces cerevisiae S288c, UniProt P26637).
T1 sequence (P26637 whole entry): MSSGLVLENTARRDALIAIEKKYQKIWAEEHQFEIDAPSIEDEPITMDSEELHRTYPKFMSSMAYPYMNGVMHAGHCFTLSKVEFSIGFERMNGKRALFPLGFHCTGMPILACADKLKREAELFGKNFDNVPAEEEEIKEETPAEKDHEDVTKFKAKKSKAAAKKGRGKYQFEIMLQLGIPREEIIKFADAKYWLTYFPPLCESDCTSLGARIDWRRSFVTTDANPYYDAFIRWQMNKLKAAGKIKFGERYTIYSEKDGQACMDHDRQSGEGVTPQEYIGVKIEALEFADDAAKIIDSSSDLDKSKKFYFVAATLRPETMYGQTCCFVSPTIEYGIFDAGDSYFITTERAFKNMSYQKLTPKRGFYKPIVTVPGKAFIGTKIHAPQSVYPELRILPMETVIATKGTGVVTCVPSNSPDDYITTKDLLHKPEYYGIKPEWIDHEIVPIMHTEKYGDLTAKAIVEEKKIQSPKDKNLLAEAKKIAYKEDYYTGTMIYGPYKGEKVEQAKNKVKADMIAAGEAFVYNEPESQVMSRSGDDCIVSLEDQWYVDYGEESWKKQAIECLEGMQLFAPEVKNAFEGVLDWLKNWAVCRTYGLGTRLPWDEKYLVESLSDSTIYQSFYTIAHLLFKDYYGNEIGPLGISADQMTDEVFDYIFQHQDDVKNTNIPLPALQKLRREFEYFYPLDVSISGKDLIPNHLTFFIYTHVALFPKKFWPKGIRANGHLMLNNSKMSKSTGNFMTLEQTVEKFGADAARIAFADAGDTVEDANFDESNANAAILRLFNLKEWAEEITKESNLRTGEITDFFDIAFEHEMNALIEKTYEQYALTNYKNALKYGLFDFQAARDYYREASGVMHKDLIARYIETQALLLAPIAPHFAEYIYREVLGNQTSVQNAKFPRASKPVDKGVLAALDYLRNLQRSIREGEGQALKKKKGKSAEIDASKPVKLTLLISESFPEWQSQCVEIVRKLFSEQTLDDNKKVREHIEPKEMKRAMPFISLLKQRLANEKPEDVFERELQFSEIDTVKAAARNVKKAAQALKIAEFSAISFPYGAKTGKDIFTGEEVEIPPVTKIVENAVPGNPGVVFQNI
Kind of assay: Inhibition of Saccharomyces cerevisiae cytoplasmic leucyl-tRNA synthetase assessed as tRNA amino-acylation. In short, it runs like this: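 Recombinant N-terminal His6-tagged yeast Cdc60p (2 nM) in 50 mM HEPES-KOH pH 8.0, 30 mM MgCl2, 30 mM KCl, 0.02% BSA, 1 mM DTT, 20 µM [14C]leucine, 0.2 mg/mL brewer's yeast tRNA at 30°C. Enzyme preincubated 20 min with compound, tRNA and leucine; started with 4 mM ATP. Timed aliquots TCA-precipitated on nitrocellulose filters and counted by scintillation; triplicates.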

Assay [2] has as its system Saccharomyces cerevisiae. Kind of assay: Antimicrobial activity against Saccharomyces cerevisiae in synthetic defined media without leucine. It counts as functional.
Assay [3] has as its system Saccharomyces cerevisiae. The assay can be described thus: Inhibition of protein synthesis in Saccharomyces cerevisiae S288C after 15 mins. The assay is classed as functional, organism-based. In short, it runs like this: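 Mid-log S. cerevisiae S288C in SDM lacking leucine, given 0.25 µCi [14C]leucine plus compound over a range of concentrations. 15 min at 30 °C, then cold 10% TCA for 15 min at 4 °C. Precipitate filtered, washed with 5% TCA and scintillation-counted. Percent incorporation relative to untreated cells. Run twice and averaged.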

The test system of the next assay is Malassezia furfur. The assay can be described thus: Antifungal activity against Malassezia furfur ATCC 44344. It counts as functional.
Assay [4] addresses T1, Leucine--tRNA ligase, cytoplasmic. The assay can be described thus: Inhibition of Saccharomyces cerevisiae cytoplasmic leucyl-tRNA synthetase after 20 mins. In short, it runs like this: (§1)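 His6-tagged yeast Cdc60p (LeuRS) expressed in E. coli Rosetta 2(DE3), used at 2 nM. Buffer 50 mM HEPES-KOH pH 8.0, 30 mM MgCl2, 30 mM KCl, 20 µM [14C]leucine, 0.2 mg/mL brewer's yeast tRNA, 0.02% BSA, 1 mM DTT, 30 °C. TCA-precipitated Leu-tRNA counted. Ki from Lineweaver-Burk y-intercepts replotted against inhibitor.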

The next assay deals with Penicillium chrysogenum. Kind of assay: Antifungal activity against Penicillium chrysogenum ATCC 10108. It counts as functional.
For assay [5], the system named is Saccharomyces cerevisiae. Kind of assay: Antimicrobial activity against AN2690-resistant Saccharomyces cerevisiae ANA321 with CDC60 R316I mutation. The assay is classed as functional.
The target in assay [6] is T1, Leucine--tRNA ligase, cytoplasmic. Kind of assay: Inhibition of Saccharomyces cerevisiae cytoplasmic leucyl-tRNA synthetase after 2 mins. In short, it runs like this: as §1
The subject of assay [7] is Saccharomyces cerevisiae. The assay can be described thus: Antimicrobial activity against AN2690-resistant Saccharomyces cerevisiae ANA324 with CDC60 C326R mutation. It counts as functional.
The test system of another assay is Trichophyton benhamiae. The assay can be described thus: Antifungal activity against Trichophyton mentagrophytes ATCC 28185. The assay is classed as functional, Arthroderma benhamiae.
The test system of the next assay is Fusarium solani. The assay can be described thus: Antifungal activity against Fusarium solani ATCC 36031. It counts as functional.
Assay [8] has as its system Saccharomyces cerevisiae. Kind of assay: Antimicrobial activity against AN2690-resistant Saccharomyces cerevisiae ANA320 with CDC60 N415D mutation. It counts as functional.
The test system of a further assay is Nakaseomyces glabratus. Kind of assay: Antifungal activity against Candida glabrata ATCC 90030. It counts as functional.
Another assay has as its system Epidermophyton floccosum. Kind of assay: Antifungal activity against Epidermophyton floccosum ATCC 525066. It counts as functional.
The subject of a further assay is Alternaria alternata. The assay can be described thus: Antifungal activity against Alternaria alternata ATCC 6663. The assay is classed as functional.
The subject of a further assay is Nannizzia gypsea. The assay can be described thus: Antifungal activity against Microsporum gypseum ATCC 24103. The assay is classed as functional.
The next assay concerns Pichia kudriavzevii. Kind of assay: Antifungal activity against Candida krusei ATCC 44507. The assay is classed as functional.
The test system of assay [9] is Cladosporium cladosporioides. The assay can be described thus: Antifungal activity against Cladosporium cladosporioides ATCC 16022. It counts as functional.
A further assay has as its system Microsporum audouinii. The assay can be described thus: Antifungal activity against Microsporum audouinii ATCC 42558. It counts as functional.
The target in assay [10] is T1, Leucine--tRNA ligase, cytoplasmic. The assay can be described thus: Binding affinity to Saccharomyces cerevisiae cytoplasmic leucyl-tRNA synthetase in presence of AMP. In short, it runs like this: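 Equilibrium dialysis across a 5 kDa membrane in 50 mM HEPES-KOH pH 8.0, 30 mM MgCl2, 30 mM KCl. Both sides counted in triplicate by scintillation, bound = side B minus side A. Kd from Scatchard plot.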

For assay [11], the system named is Saccharomyces cerevisiae. Kind of assay: Antimicrobial activity against AN2690-resistant Saccharomyces cerevisiae ANA358 with CDC60 S416L mutation. It counts as functional.
In a further assay the test system is Candida albicans. The assay can be described thus: Antifungal activity against Candida albicans ATCC 90028. The assay is classed as functional.
The test system of a further assay is Trichophyton rubrum. Kind of assay: Antifungal activity against Trichophyton rubrum ATCC 18759. The assay is classed as functional.
The next assay deals with Cryptococcus neoformans. The assay can be described thus: Antifungal activity against Cryptococcus neoformans F285. The assay is classed as functional.
The test system of a further assay is Candida tropicalis. The assay can be described thus: Antifungal activity against Candida tropicalis ATCC 13803. The assay is classed as functional.
Assay [12] concerns Saccharomyces cerevisiae. Kind of assay: Antimicrobial activity against AN2690-resistant Saccharomyces cerevisiae ANA326 with CDC60 L315V mutation. It counts as functional.
The test system of assay [13] is Saccharomyces cerevisiae. Kind of assay: Antimicrobial activity against AN2690-resistant Saccharomyces cerevisiae ANA322 with CDC60 C326F mutation. It counts as functional.
Assay [14] concerns Saccharomyces cerevisiae. The assay can be described thus: Antimicrobial activity against AN2690-resistant Saccharomyces cerevisiae ANA327 with CDC60 T314M mutation. It counts as functional.
Assay [15] can be described thus: Antifungal activity against Rhizopus microsporus ATCC 66276. It counts as functional.
Another assay relates to Malassezia pachydermatis. Kind of assay: Antifungal activity against Malassezia pachydermatis ATCC 96746. It counts as functional.
Assay [16] relates to Saccharomyces cerevisiae. The assay can be described thus: Antimicrobial activity against AN2690-resistant Saccharomyces cerevisiae ANA323 with CDC60 G405V mutation. The assay is classed as functional.
The subject of assay [17] is Saccharomyces cerevisiae. The assay can be described thus: Antimicrobial activity against AN2690-resistant Saccharomyces cerevisiae ANA360 with CDC60 T319I mutation. The assay is classed as functional.
The test system of the next assay is Aspergillus fumigatus. The assay can be described thus: Antifungal activity against Aspergillus fumigatus ATCC 13073. The assay is classed as functional.
For assay [18], the system named is Saccharomyces cerevisiae. The assay can be described thus: Antimicrobial activity against Saccharomyces cerevisiae ATCC 201388. The assay is classed as functional.

As for `OC1OCc2cc(F)ccc21` (stereo not drawn), in assay [1], the IC50 was above 100 µM.
For the molecule `OB(O)c1ccc(F)cc1`, the IC50 in assay [1] is above 100 µM.
Molecule `C[C@@H]1C[C@@H]([C@H](O)CC2CC(=O)NC(=O)C2)C(=O)[C@@H](C)C1` [CYCLOHEXIMIDE] showed an MIC against Saccharomyces cerevisiae [2] of 0.5 µg/mL (≈ 1.78 µM).
Consider `OB1OCc2cc(F)ccc21` [TAVABOROLE], for which, in the assay on Saccharomyces cerevisiae [3], the outcome was Active. In addition, the MIC was found to be 1 µg/mL (≈ 6.58 µM) against Malassezia furfur; 2 µg/mL (≈ 13.2 µM) against Penicillium chrysogenum; 16 µg/mL (≈ 105 µM) with Saccharomyces cerevisiae [5]; 16 µg/mL (≈ 105 µM) against Saccharomyces cerevisiae [7]; 2 µg/mL (≈ 13.2 µM) in the assay on Trichophyton benhamiae; 2 µg/mL (≈ 13.2 µM) in the assay with Fusarium solani. The MIC is 4 µg/mL (≈ 26.3 µM) in the assay on Saccharomyces cerevisiae [8]; at most 0.125 µg/mL with Nakaseomyces glabratus; 1 µg/mL (≈ 6.58 µM) with Epidermophyton floccosum; 0.06 µg/mL (≈ 0.395 µM) with Saccharomyces cerevisiae [2]; 0.5 µg/mL (≈ 3.29 µM) against Alternaria alternata; 2 µg/mL (≈ 13.2 µM) with Nannizzia gypsea. In addition, the MIC against Pichia kudriavzevii is 1 µg/mL (≈ 6.58 µM); in assay [9], 0.5 µg/mL (≈ 3.29 µM); against Microsporum audouinii, 2 µg/mL (≈ 13.2 µM); against Saccharomyces cerevisiae [11], 32 µg/mL (≈ 211 µM); with Candida albicans, 0.5 µg/mL (≈ 3.29 µM); against Trichophyton rubrum it was 2 µg/mL (≈ 13.2 µM). Further, the MIC against Cryptococcus neoformans was 0.25 µg/mL (≈ 1.65 µM); against Candida tropicalis it was 0.25 µg/mL (≈ 1.65 µM); against Saccharomyces cerevisiae [12], 16 µg/mL (≈ 105 µM); against Saccharomyces cerevisiae [13], 16 µg/mL (≈ 105 µM); in the assay on Saccharomyces cerevisiae [14], 32 µg/mL (≈ 211 µM); in [15], 2 µg/mL (≈ 13.2 µM). For the same molecule, the MIC is 1 µg/mL (≈ 6.58 µM) in the assay on Malassezia pachydermatis; 16 µg/mL (≈ 105 µM) in the assay with Saccharomyces cerevisiae [16]; 32 µg/mL (≈ 211 µM) in the assay with Saccharomyces cerevisiae [17]; 0.25 µg/mL (≈ 1.65 µM) against Aspergillus fumigatus; 0.125 µg/mL (≈ 0.823 µM) with Saccharomyces cerevisiae [18]. Moreover, the Ki in assay [4] is 1.85 µM; in assay [6] it was 31.4 µM. In addition, the Kd in [10] worked out at 20.8 µM. In assay [1], the IC50 worked out at 2.1 µM.
For the molecule `OB1OCCc2cc(F)ccc21`, in assay [1], the IC50 came out at 96 µM.
On to `Cc1cc(F)ccc1B(O)O`, for which the half-maximal inhibitory concentration (IC50) in assay [1] was above 100 µM.
For `C[C@@H]1[C@H](O)[C@@H](C)/C=C/C=C/C=C/C=C/C=C/C=C/C=C/[C@H](O[C@@H]2O[C@H](C)[C@@H](O)[C@H](N)[C@@H]2O)C[C@@H]2O[C@](O)(C[C@@H](O)C[C@@H](O)[C@H](O)CC[C@@H](O)C[C@@H](O)CC(=O)O[C@H]1C)C[C@H](O)[C@H]2C(=O)O` [AMPHOTERICIN B], in the assay on Saccharomyces cerevisiae [2], the minimum inhibitory concentration (MIC) amounted to 1 µg/mL (≈ 1.08 µM).
Turning to `COCc1cc(F)ccc1B(O)O`, the IC50 in [1] is above 100 µM.
Regarding `C/C=C/C/C=C/CCC(=O)[C@H]1O[C@H]1C(N)=O` [CERULENIN], inhibition of growth in the assay with Saccharomyces cerevisiae [2] (MIC) required 0.5 µg/mL (≈ 2.24 µM).
Take `O=C1OCc2cc(F)ccc21`: the IC50 in [1] was above 100 µM.

One may read the IC50 as the concentration that inhibits the measured activity by half. The MIC is the least concentration at which growth counts as inhibited. A higher MIC goes with weaker potency. The Ki is the equilibrium dissociation constant of an inhibitor or competing ligand from its target. Low values mean a stronger hold on the target, high ones a looser hold on the target. As a reminder, the Kd is the equilibrium constant for the complex coming apart.
